# Compounds with a hit are over-represented: about 8.4% of the library has one in this group of screens.
# Ecoli WT expand: growth inhibitors of wild-type E. coli, primary screen, strain BW25113, expanded library, OD600 | OD600 absorbance | growth inhibition, % at 100 µM | 98,000 compounds, 0.15% hits;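 active means growth inhibition above about 50% at one test dose, limit read from the data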;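 further: growth measured after 20 h incubation at 37 °C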
# Cav3 T inh: Cav3.2 calcium influx blockers – cell-based, Fluo-4 calcium fluorescence, FDSS, MLSMR library, primary screen; Voltage-dependent T-type calcium channel subunit alpha-1H (Homo sapiens), O95180; Cav3.2-expressing cells; hits give low values; B-score at 10 µM; 100,000 compounds, 4% hits; AID 449739, 2010;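 active means single-dose well whose peak fluorescence ratio is a statistical outlier from its plate by either plate-standardised score or position-corrected B-score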
# tolC growth inh: growth inhibitors of E. coli tolC mutant, primary screen, strain BW25113 ΔtolC::kan, 384-well; 65,000 compounds, 2.2% hits; growth inhibition, % at 10 µM (by protocol); OD615;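 active means growth inhibition at or above a cutoff equal to the mean over every tested compound plus 3 SD, cut at about 60% in these data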;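 further: growth measured after 20 h incubation at 37 °C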
#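 Material: E. coli BW25113 ΔtolC::kan, tolC deletion mutant strain. Measure: percent growth inhibition. Schedule: 37 °C, 20 h exposure. Doses: single-point testing at 10 µM. Signal: A615 absorbance measurement. Buffer or medium: kanamycin-containing LB broth (50 µg/mL).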
# PostGolgi yeast: phenotypic screen on post-Golgi transport, primary screen; AID 739, 2007; 98,000 compounds, 0.9% hits; post-Golgi transport phenotypic cell assay; inhibition, % at 10 µM;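 further: yeast cells grown in 1536-well plates; yeast grown about 18 h at 30C before absorbance read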
# PostGolgi ctrl: growth inhibition of yeast control strain, primary screen, counter-screen for post-Golgi transport modulator project; efflux-deficient yeast background strain, growth absorbance A615, 16 h; inhibition, % at 10 µM; 98,000 compounds, 5% hits
# * marks the source's active call; other numbers are inactive results; nt = not tested or not shown. Unless noted, no stated cut-off is given here; in the data, active means inhibition above about 30%; inactive means the rest.
SMILES,Ecoli WT expand,Cav3 T inh,tolC growth inh,PostGolgi yeast,PostGolgi ctrl
C=CCn1cnc2c(c1=O)c1nc3ccccc3nc1n2/N=C/c1cccc(OC)c1OC,nt,nt,21.0,nt,nt
CC(C)Sc1nnc(Cn2c(=O)sc3ccccc32)n1-c1ccccc1,2.0,0.374,0.9,3.5,32.0*
COc1ccc(OC)c(-c2cc(C(=O)N3CCN(c4ncccn4)CC3)c3ccccc3n2)c1,-9.0,-0.345,8.2,6.3,27.3
Cc1cccc(C)c1-n1nnnc1C1(Nc2ccccc2)CCCCC1,-12.0,nt,nt,3.6,44.4*
C=CCNC(=S)N1CCN(c2ncc3c(=O)c(C(=O)O)cn(CC)c3n2)CC1,100.0*,0.355,nt,7.0,6.2
CCCC(=O)NC(C)c1nc(-c2ccc(C)cc2)no1 (configuration not stated),nt,0.493,nt,nt,nt
O=C(C1CCCCC1)N1CCC(c2nc3c(nnn3Cc3ccccc3Cl)c(=O)[nH]2)CC1,nt,nt,18.2,nt,nt
C=CCn1c(SCC(=O)c2ccc(NS(=O)(=O)c3ccccc3)cc2)nnc1-c1cccs1,-5.0,-0.36,3.2,5.6,11.4
O=S(=O)(c1ccc(Oc2ccc(Cl)cc2)c(S(=O)(=O)N2CCCCC2)c1)N1CCCCC1,-13.0,-3.49*,nt,-6.2,6.8
CSC(=NC#N)N1CCN(c2cccc(Cl)c2)CC1,8.0,-0.191,nt,-0.2,8.1
O=C(NC1CCCC1)c1nc2c(nnn2Cc2cccc(Cl)c2)c(=O)[nH]1,7.0,-0.711,28.8,-2.3,5.6
Cc1ccc(S(=O)(=O)c2nc(Nc3nccs3)sc2Cl)cc1,-5.0,-0.305,98.4*,-8.7,51.9*
Cc1ccccc1OCC(=O)N/N=C/c1cccn1C,-8.0,0.238,nt,0.0,12.2
COc1ccc(C(=O)CSc2nc(N)nc(SC)c2C#N)cc1,0.0,-0.172,nt,0.3,32.5*
COc1ccc(N2CCN(S(=O)(=O)c3ccc(C(=O)NCc4ccco4)cc3)CC2)cc1,-8.0,-3.86*,-9.1,0.0,0.5
O=C1CC(c2cccc(Br)c2)c2cc3c(cc2N1)CCC3 (configuration not stated),-2.0,nt,nt,19.1,89.8*
CCCn1c(N)c(C(c2ccc(C(=O)OC)cc2)N2CCN(c3ccccc3)CC2)c(=O)[nH]c1=O (configuration not stated),5.0,-2.59,-0.3,-22.6,-3.3
CCOC(=O)c1ccc(S(=O)(=O)N2CCN(CC(=O)NC(=O)NC3CCCCC3)CC2)cc1,-5.0,-3.05,6.2,4.7,6.1
COc1ccc(C2C=C(c3ccc(Br)s3)Nc3ncnn32)cc1OC (configuration not stated),-10.0,-8.74*,2.5,2.2,34.9*
CSc1ccc(Cl)c(C(=O)OCC(=O)N2CCOCC2)c1,3.0,0.00182,-0.3,26.1,-5.7
O=C(Nc1ccccc1Cl)c1ccc(S(=O)(=O)N2CCOCC2)cc1,2.0,-0.23,3.7,-1.0,6.1
CCOC(=O)c1c(NC(=O)c2c(Br)cnn2CC)sc(C)c1C,nt,-0.00093,nt,nt,nt
COc1ccccc1NC(=O)C1CC(=O)OC1c1ccccc1 (configuration not stated),3.0,0.536,-28.2,-2.1,1.0
N#C/C(=C/c1ccc(N2CCOCC2)o1)c1nc2ccccc2[nH]1,nt,-10.2*,nt,nt,nt
Nc1c(S(=O)(=O)c2ccccc2)c2nc3ccccc3nc2n1Cc1ccco1,-9.0,-2.31,28.5,-21.9,30.1*
SMILES,Ecoli WT expand,Cav3 T inh,tolC growth inh,PostGolgi yeast,PostGolgi ctrl
Cc1cccc(-n2nnnc2SCC(=O)c2cc(C)n(CC3CCCO3)c2C)c1 (configuration not stated),-32.0,-5.43*,34.4,-7.5,-2.5
CCN1C(=O)CC(N2CCC(C(=O)OC)CC2)C1=O (configuration not stated),-3.0,0.465,-22.5,3.9,31.9*
CCCc1cc(C(=O)Nc2cccc(Cl)c2)no1,12.0,-2.83,98.3*,-7.0,3.7
COc1ccc(-c2ccc(=O)n(CC(=O)N3CCN(c4ccccc4OC)CC3)n2)cc1,nt,nt,12.7,nt,nt
CC(=O)C1C(c2cccc(F)c2)NC(=O)NC1(O)C(F)(F)F (configuration not stated),-8.0,nt,-24.5,7.6,4.0
CCN(CC)c1ccc2cc(C(C)=O)c(=O)oc2c1,2.0,-10.3*,nt,1.4,5.6
CCCCOC(=O)Nc1cc(OC)c(Cl)cc1OC,-5.0,-2.46*,22.5,5.3,7.0
Cc1cc(C)n(-c2nnc(C)c(=O)[nH]2)n1,-10.0,-0.0244,-12.8,3.1,2.1
Cc1ccc(C(=O)Nc2nc(=O)n(C(=O)c3ccccc3C)s2)cc1,-3.0,-7.43*,nt,-6.7,-8.5
C=CCc1ccc(O)c(-c2cc(CC=C)ccc2O)c1,nt,-5.02*,nt,nt,nt
CCOc1ccc(N=C2NC(=O)S/C2=C\c2ccc(N(C)C)cc2)cc1,-25.0,nt,nt,-5.1,34.3*
Cn1c(=O)c(Cc2ccccc2)c(O)c2ccccc21,1.0,0.424,nt,2.4,49.1*
O=C(N1CCOCC1)C(F)(F)C(=O)N1CCOCC1,-3.0,0.283,-14.7,6.2,2.4
O=C(N/N=C/C=C/c1ccccc1)c1ccccc1Br,3.0,-0.691,nt,-6.4,1.6
CC(=O)C1=C(O)C(=O)N(c2cc(C(C)(C)C)on2)C1c1ccc(Br)cc1 (configuration not stated),-15.0,-5.92*,45.1,-4.2,18.3
O=C(NC1CCCC1)c1nc2c(nnn2Cc2ccccc2Cl)c(=O)[nH]1,-3.0,-3.42*,nt,-7.0,1.0
O=C(CCc1nc2ccccc2[nH]c1=O)OCC(=O)c1cccc2ccccc12,-3.0,-0.339,nt,1.8,27.1
c1cc(CN2CCCCC2)cc(OCCCNc2nc3ccccc3s2)c1,nt,-4.34*,nt,nt,nt
CC(C)(C)c1ccc(C2C3=C(CCCC3=O)NC3=C2C(=O)c2ccccc23)cc1 (configuration not stated),-4.0,-0.269,nt,-18.5,32.4*
COc1cc(C)nc(NCc2ccccc2)n1,8.0,-0.693,9.5,17.7,14.8
Cc1ccc(S(=O)(=O)Cn2nnnc2C(CC(C)C)N2CCN(c3ccc(F)cc3)CC2)cc1 (configuration not stated),1.0,-1.29,14.1,-2.0,-1.8
CC(=N\Nc1ccc(Cl)cc1)/C(=N/O)C(=O)Nc1ccccc1,9.0,-0.0277,nt,-0.2,16.2
CCC(C)NS(=O)(=O)c1ccc(NS(C)(=O)=O)cc1 (configuration not stated),4.0,0.01,-11.5,47.5*,18.8
Cc1ccc(NC(=O)CSC(N)=O)cc1Cl,-6.0,-6.25*,14.0,7.0,5.3
O=C(O)c1c(F)c(F)cc2ccccc12,-5.0,0.239,7.0,2.1,4.5

# Source: PubChem
